These results are taken from ChEMBL document CHEMBL3585287, “1-Benzyl-4-phenyl-1H-1,2,3-triazoles improve the transcriptional functions of estrogen-related receptor γ and promote the browning of white adipose” (Bioorg Med Chem, 2015).

The target in assay [1] is T1, Estrogen-related receptor gamma (Mus musculus) (UniProt P62509).
T1 sequence (whole entry): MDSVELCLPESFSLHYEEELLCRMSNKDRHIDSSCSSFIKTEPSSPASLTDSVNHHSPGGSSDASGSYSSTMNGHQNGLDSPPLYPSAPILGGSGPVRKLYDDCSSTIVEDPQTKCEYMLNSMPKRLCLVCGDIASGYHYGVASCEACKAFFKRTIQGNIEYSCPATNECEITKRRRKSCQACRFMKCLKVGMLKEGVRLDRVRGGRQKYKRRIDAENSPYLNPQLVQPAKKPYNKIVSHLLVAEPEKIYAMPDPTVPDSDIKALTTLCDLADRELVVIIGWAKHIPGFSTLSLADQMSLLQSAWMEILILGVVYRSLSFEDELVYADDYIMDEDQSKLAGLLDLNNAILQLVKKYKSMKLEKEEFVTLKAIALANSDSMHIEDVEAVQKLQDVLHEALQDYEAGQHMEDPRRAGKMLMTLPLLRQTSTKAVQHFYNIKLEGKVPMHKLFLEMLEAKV
In words: Increase in ERRgamma mediated transcriptional activity in primary mouse embryonic fibroblasts assessed as increase in ATP5b protein levels at 0.5 to 5 uM by Western blotting method. In short, it runs like this: (§1)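 Differentiated MEF adipocytes were treated with compound from day 8 for 2 days. Cells were lysed in RIPA buffer on ice; 40 μg protein was run on 12% SDS-PAGE and blotted to PVDF. Primary antibodies overnight at 4 °C (UCP1 1:1000, SDH 1:4000, MCAD 1:5000, ATP5b 1:1000, β-actin 1:2000), then HRP secondary for 4 h at 4 °C and ECL detection. Three independent experiments.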
Background: Immunoblotting shows a protein as a band on a membrane.

Assay [2] concerns Mus musculus. In words: In vivo induction of white adipose browning in C57BL6 mouse subcutaneous white adipose tissue assessed as increase in UCP1 mRNA expression at 20 mg/kg/day, po by real-time PCR assay. Type of assay: functional, organism-based. In short, it runs like this: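 Male C57BL6 mice (8 weeks) on 60% fat diet received 20 mg/kg compound or vehicle (5% alcohol in PBS) daily by oral gavage for 4 weeks. Subcutaneous white adipose was collected and stored at -80 °C; RNA was analyzed by SYBR qPCR against GAPDH.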
On the technique in general: Quantitative PCR measures a nucleic acid by following its amplification.

In assay [3] the test system is MEF. In words: Induction of mitochondrial biogenesis in primary mouse embryonic fibroblasts assessed as increase in COX2 mRNA expression at 0.5 to 5 uM by quantitative real time PCR assay. Format: functional, cell-based. The essentials: (§2)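 MEFs were grown to confluence and held 2 days, then differentiated from day 0 with 5 μg/mL insulin, 1 μM dexamethasone and 0.5 mM IBMX. From day 8, cells received compound in DMEM/10% FBS for 2 more days. Total RNA was extracted with Trizol and reverse transcribed; SYBR qPCR normalized to GAPDH. Mean ± SEM of three independent experiments.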

Assay [4] addresses T1, Estrogen-related receptor gamma (Mus musculus). As to the kind of experiment: Increase in ERRgamma mediated transcriptional activity in primary mouse embryonic fibroblasts assessed as increase in ERRalpha mRNA levels by quantitative real time PCR assay. In short, it runs like this: as §2
For assay [5] the target is unchanged. In words: Increase in ERRgamma mediated transcriptional activity in primary mouse embryonic fibroblasts assessed as increase in SHP mRNA levels by quantitative real time PCR assay. In short, it runs like this: as §2
For assay [6], the system named is MEF. In words: Induction of mitochondrial biogenesis in primary mouse embryonic fibroblasts assessed as increase in CPT1 mRNA expression at 0.5 to 5 uM by quantitative real time PCR assay. Format: functional, cell-based. The essentials: as §2
Assay [7] relates to MEF. In words: Induction of mitochondrial biogenesis in primary mouse embryonic fibroblasts assessed as increase in CS mRNA expression at 0.5 to 5 uM by quantitative real time PCR assay. Type of assay: functional, cell-based. The essentials:
as §2

In assay [8] the target is T1, Estrogen-related receptor gamma (Mus musculus). As to the kind of experiment: Increase in ERRgamma mediated transcriptional activity in primary mouse embryonic fibroblasts assessed as increase in ATP5b mRNA levels by quantitative real time PCR assay. In short, it runs like this: as §2
The target in assay [9] is T2, Estrogen-related receptor gamma (Homo sapiens) (UniProt P62508).
T2 sequence (whole entry): T1 sequence (whole entry)
As to the kind of experiment: Activation of GAL4-DBD-ERRgamma ligand binding domain (unknown origin) expressed in HEK293FT cells incubated for 24 hrs by mammalian two-hybrid reporter gene assay. Type of assay: cell-based. The essentials: (§3)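 293FT cells (DMEM, 10% FBS) were seeded at 10,000 cells/well and transfected 18-24 h later with GAL4-DBD-ERRγ-LBD (0.5 ng), pcDNA-PGC-1α (0.5 ng), pFR reporter (25 ng) and pRLTK renilla (3 ng). After 6 h, compound was added at 2 μM for 24 h. Dual luciferase readout, firefly/renilla ratio taken as RLU. Run in triplicate, ≥3 independent experiments.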

The target of assay [10] is T1, Estrogen-related receptor gamma (Mus musculus). As to the kind of experiment: Increase in ERRgamma mediated transcriptional activity in primary mouse embryonic fibroblasts assessed as increase in MCAD mRNA levels by quantitative real time PCR assay. In short, it runs like this:
as §2

The subject of assay [11] is MEF. In words: In vitro induction of white adipose browning in primary mouse embryonic fibroblasts assessed as increase in UCP1 protein expression at 0.5 to 5 uM by Western blot method. Type of assay: functional, cell-based. The essentials:
as §1

For assay [12], the target named is T1, Estrogen-related receptor gamma (Mus musculus). As to the kind of experiment: Increase in ERRgamma mediated transcriptional activity in primary mouse embryonic fibroblasts assessed as increase in MCAD protein levels at 0.5 to 5 uM by Western blotting method. The essentials:
as §1

Assay [13] has as its system Adipocyte. As to the kind of experiment: In vitro induction of white adipose browning in mouse white adipocytes differentiated from primary preadipocytes cells of subcutaneous adipose tissue assessed as increase in UCP1 mRNA expression at 1 and 5 uM by real-time PCR assay. Format: functional, cell-based. The essentials: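 Subcutaneous fat preadipocytes were isolated by 0.1% collagenase I digestion (40 min, 37 °C), filtered and cultured. Differentiation used insulin (5 μg/mL), dexamethasone (1 μM) and IBMX (0.5 mM). From day 8, compound was given in DMEM/10% FBS for 2 days. UCP1 mRNA was measured by SYBR qPCR against GAPDH.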

The test system of assay [14] is MEF. As to the kind of experiment: In vitro induction of white adipose browning in primary mouse embryonic fibroblasts assessed as increase in UCP1 positive adipocytes by Immunofluorescence staining assay. Format: functional, cell-based. In short, it runs like this: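 MEF-derived adipocytes on coverslips were treated from day 8 for 2 days. They were fixed in 4% formaldehyde, blocked in 5% BSA for 1 h, stained with rabbit anti-UCP1 (1:1000, 4 °C overnight) and then Alexa Fluor 647 secondary (1:200, 1 h), with DAPI nuclei. Imaged by fluorescence microscopy.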

Assay [15] has as its system Mus musculus. In words: In vivo induction of white adipose browning in C57BL6 mouse interscapularbrown adipose tissue assessed as increase in UCP1 expression at 20 mg/kg/day, po by immunohistochemistry. Type of assay: functional, organism-based. As to conditions: in the assay text read “subcutaneous white adipose tissue” for “interscapularbrown adipose tissue”. The essentials:
(§4)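 Male C57BL6 mice (8 weeks) on a high-fat diet (60% energy as fat) were gavaged daily for 4 weeks with 20 mg/kg compound or vehicle (5% alcohol in PBS). Adipose tissues were fixed overnight in 4% formaldehyde, paraffin-sectioned and immunostained for UCP1 (1:1000); UCP1-positive area was quantified. Two independent experiments.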

Assay [16] relates to MEF. In words: In vitro induction of white adipose browning in primary mouse embryonic fibroblasts assessed as increase in Prdm16 mRNA expression at 0.5 to 5 uM by real-time PCR assay. Format: functional, cell-based. In short, it runs like this: as §2
Assay [17] relates to MEF. In words: Induction of mitochondrial biogenesis in primary mouse embryonic fibroblasts assessed as increase in SDH protein expression at 0.5 to 5 uM by Western blot method. Type of assay: functional, cell-based. In short, it runs like this:
as §1

Assay [18] concerns the target T2, Estrogen-related receptor gamma (Homo sapiens). As to the kind of experiment: Activation of GAL4-DBD-ERRgamma ligand binding domain (unknown origin) expressed in HEK293FT cells at 2 uM incubated for 24 hrs by mammalian two-hybrid reporter gene assay. Type of assay: cell-based. The essentials: as §3
For assay [19], the system named is MEF. As to the kind of experiment: In vitro induction of white adipose browning in primary mouse embryonic fibroblasts assessed as increase in UCP1 mRNA expression by real-time PCR assay. Type of assay: functional, cell-based. The essentials: as §2
Assay [20] concerns the target T3, Estrogen-related receptor gamma (Homo sapiens, UniProt P62508).
T3 sequence (P62508 whole entry): T1 sequence (whole entry)
In words: Binding affinity to ERRgamma (unknown origin) at 20 degC by isothermal titration calorimetry. A general note: Isothermal titration calorimetry measures the heat released or taken up as one component is titrated into another.

Assay [21] deals with MEF. As to the kind of experiment: Induction of mitochondrial biogenesis in primary mouse embryonic fibroblasts assessed as increase in PGC-1alpha mRNA expression at 0.5 to 5 uM by quantitative real time PCR assay. Format: functional, cell-based. In short, it runs like this: as §2
Assay [22] deals with Mus musculus. In words: In vivo induction of white adipose browning in C57BL6 mouse subcutaneous white adipose tissue assessed as increase in UCP1 positive stained area at 20 mg/kg/day, po by immunohistochemistry. Format: functional, organism-based. In short, it runs like this: as §4
For assay [23], the system named is MEF. As to the kind of experiment: Induction of mitochondrial biogenesis in primary mouse embryonic fibroblasts assessed as increase in SDH mRNA expression at 0.5 to 5 uM by quantitative real time PCR assay. Format: functional, cell-based. The essentials: as §2
In assay [24] the target is T2, Estrogen-related receptor gamma (Homo sapiens). As to the kind of experiment: Binding affinity to ERRgamma (unknown origin) assessed as increase in protein melting temperature by CD spectroscopy. The essentials: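 Purified ERRγ protein was diluted to 0.2 mg/mL in phosphate buffer and incubated overnight with ligand (200 mM DMSO stock). CD ellipticity was read at 200–260 nm in a 1 mm quartz cuvette. Temperature was stepped 1 °C at a time from 30 to 60 °C to obtain Tm.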

Assay [25] deals with MEF. As to the kind of experiment: Induction of mitochondrial biogenesis in primary mouse embryonic fibroblasts at 5 uM incubated for 2 days by electron microscopy. Format: functional, cell-based. In short, it runs like this:
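On day 10, MEF-derived white adipocytes were fixed in 2.5% glutaraldehyde for 1 h, post-fixed in 1% osmic acid for 1 h, dehydrated in graded ethanol and embedded in epoxy. Ultrathin sections were stained with uranyl acetate and lead citrate and examined by transmission electron microscopy.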

Assay [26] deals with MEF. As to the kind of experiment: Increase ERRgamma mRNA levels in primary mouse embryonic fibroblasts at 0.5 to 5 uM by quantitative real time PCR assay. Type of assay: functional, cell-based. The essentials: as §2
For assay [27], the target named is T1, Estrogen-related receptor gamma (Mus musculus). As to the kind of experiment: Increase in ERRgamma mediated transcriptional activity in primary mouse embryonic fibroblasts assessed as increase in SHP mRNA levels at 1 uM by quantitative real time PCR assay. In short, it runs like this: as §2
For assay [28] the target is unchanged. As to the kind of experiment: Increase in ERRgamma mediated transcriptional activity in primary mouse embryonic fibroblasts assessed as increase in ATP5b mRNA levels at 1 uM by quantitative real time PCR assay. In short, it runs like this:
as §2

Assay [29] shares this target. In words: Increase in ERRgamma mediated transcriptional activity in primary mouse embryonic fibroblasts assessed as increase in ERRalpha mRNA levels at 1 uM by quantitative real time PCR assay. The essentials: as §2
For assay [30] the target is unchanged. As to the kind of experiment: Increase in ERRgamma mediated transcriptional activity in primary mouse embryonic fibroblasts assessed as increase in MCAD mRNA levels at 1 uM by quantitative real time PCR assay. In short, it runs like this: as §2

Activity calls are given as the source filed them. No cut-off for these calls is given here.

Regarding `CC(C)c1ccc(Cn2cc(-c3ccc(O)c(O)c3)nn2)cc1`, the outcome in assay [1], in assay [2], in [3], in [6], in assay [7] and in assay [11] was Active. The outcome in [12], in assay [13], in [14], in assay [15], in assay [16] and in assay [17] was Active. The result in assay [21], in assay [22], in [23], in [25] and in assay [26] was Active. Also, the Activity entry in assay [4], in assay [5], in [8], in assay [9], in [10] and in [19] was “Dose-dependent effect” throughout. Besides, the fold change (FC) in assay [18] turned out to be 4.98. Besides, in assay [20], the affinity, expressed as Kd, was 46 µM. Also, the ΔTm (in general, the change in melting temperature against a reference sample) in [24] is 0.7 °C.
With `Cc1ccc(Cn2cc(-c3ccc(O)c(O)c3)nn2)cc1`, the fold change (FC) in assay [18] came to 2.9.
In turn, `Oc1ccc(-c2cn(Cc3ccccc3)nn2)cc1O` showed a fold change (FC) in assay [18] of 1.43.
On the same count and under the same terms, as for `Oc1ccc(-c2cn(Cc3ccc(-c4ccccc4)cc3)nn2)cc1O`, the figure is 2.56; as for `CC(C)c1ccc(Cn2cc(-c3cccc(O)c3)nn2)cc1`, 2.21; as for `CC(C)c1ccccc1Cn1cc(-c2ccc(O)c(O)c2)nn1`, 2.4.
On the same count and under the same terms, as for `CC(C)c1cccc(Cn2cc(-c3ccc(O)c(O)c3)nn2)c1`, the figure is 3.32.
Consider `CC(C)c1ccc(Cn2cc(-c3ccccc3O)nn2)cc1`, for which the result in [27], in [28], in assay [29] and in [30] was inactive. Besides, the fold change (FC) in assay [18] is 1.1.
The molecule `CC(C)c1ccc(Cn2cc(-c3ccccc3)nn2)cc1` displayed a fold change (FC) in [18] of 1.31.
On the same count and under the same terms, as for `CC(C)(C)c1ccc(Cn2cc(-c3ccc(O)c(O)c3)nn2)cc1`, the figure is 4.18; as for `CC(C)c1ccc(/C=N/NC(=O)c2ccc(O)cc2)cc1`, 1.85; as for `CC(C)c1ccc(Cn2cc(-c3ccc(O)cc3)nn2)cc1`, 1.69.
